Laboratory results as given in ChEMBL document CHEMBL3120077, “Synthesis, structure-activity relationship of iodinated-4-aryloxymethyl-coumarins as potential anti-cancer and anti-mycobacterial agents” (Eur J Med Chem, 2014).
Values after ≈ are worked out from the molar mass of the structure shown.

Assays:
Assay type in all cases: functional
[1] = tested on: Mycolicibacterium phlei; experiment: Antimicrobial activity against Mycobacterium phlei after 5 days by microplate Alamar Blue assay; conditions: 120 h
Procedure, shortened: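 Microplate Alamar Blue assay (MABA) in Middlebrook 7H9 broth, compounds serially diluted on plate to final 100–0.2 µg/mL. Plates sealed and incubated 37 °C for 5 days, then 1:1 Alamar Blue/10% Tween 80 added and incubated 24 h more. Blue scored as no growth, pink as growth.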

[2] = tested on: Mycobacterium tuberculosis; experiment: Antimicrobial activity against Mycobacterium tuberculosis H37Rv after 5 days by microplate Alamar Blue assay; conditions: 120 h
Procedure, shortened: (§1)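 M. tuberculosis H37Rv was tested in Middlebrook 7H9 broth in a microplate Alamar Blue assay. Compounds were serially diluted on the plate to final concentrations of 100–0.2 µg/mL. Sealed plates were incubated at 37 °C for 5 days. A fresh 1:1 mix of Alamar Blue and 10% Tween 80 was then added, followed by 24 h more incubation. Blue wells were scored as no growth, pink as growth.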

[3] = tested on: A549; experiment: Cytotoxicity against human A549 cells after 24 hrs by MTT assay
Procedure, shortened: (§2)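 Cells seeded at 2×10^4/well, incubated overnight, then exposed 24 h to test concentrations. MTT (5 mg/mL stock) added, 3 h at 37 °C; formazan dissolved in DMSO, absorbance 570 nm. Percent viability inhibition relative to untreated control; IC50 from linear regression of the dose-response line.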

[4] = Cytotoxicity against human MDA-MB cells after 24 hrs by MTT assay; procedure, shortened: as §2
[5] = tested on: Mycobacterium tuberculosis; experiment: Antimicrobial activity against Mycobacterium tuberculosis; procedure, shortened: as §1
[6] = tested on: Mycobacterium tuberculosis; experiment: Antimicrobial activity against Mycobacterium tuberculosis ATCC 27294 by microplate Alamar Blue assay; procedure, shortened: as §1

Row | SMILES | MIC [1] | MIC [2] | MIC [3] | MIC [4] | MIC [5] | MIC [6]
1 | O=c1cc(COc2ccc(I)cc2)c2ccc3ccccc3c2o1 | 25 µg/mL (≈ 58.4 µM) | 25 µg/mL (≈ 58.4 µM) | 6.25 µg/mL (≈ 14.6 µM) | 25 µg/mL (≈ 58.4 µM) | – | –
2 | Cc1ccc2c(COc3cccc(I)c3)cc(=O)oc2c1C | 25 µg/mL (≈ 61.5 µM) | 25 µg/mL (≈ 61.5 µM) | 25 µg/mL (≈ 61.5 µM) | 25 µg/mL (≈ 61.5 µM) | – | –
3 | O=c1cc(COc2ccc(I)cc2)c2cc(Br)ccc2o1 | 6.25 µg/mL (≈ 13.7 µM) | 6.25 µg/mL (≈ 13.7 µM) | 3.12 µg/mL (≈ 6.84 µM) | 3.12 µg/mL (≈ 6.84 µM) | – | –
4 | O=c1cc(COc2cccc(I)c2)c2ccc(Cl)cc2o1 | 6.25 µg/mL (≈ 15.1 µM) | 12.5 µg/mL (≈ 30.3 µM) | 6.25 µg/mL (≈ 15.1 µM) | 6.25 µg/mL (≈ 15.1 µM) | – | –
5 | Cc1ccc2oc(=O)cc(COc3ccccc3I)c2c1 | > 100 µg/mL | 12.5 µg/mL (≈ 31.9 µM) | 50 µg/mL (≈ 127 µM) | 12.5 µg/mL (≈ 31.9 µM) | – | –
6 | CN[C@@H]1[C@H](O[C@H]2[C@H](O[C@H]3[C@H](O)[C@@H](O)[C@H](N=C(N)N)[C@@H](O)[C@@H]3N=C(N)N)O[C@@H](C)[C@]2(O)C=O)O[C@@H](CO)[C@H](O)[C@H]1O [STREPTOMYCIN] | 6.25 µg/mL (≈ 10.7 µM) | 6.25 µg/mL (≈ 10.7 µM) | – | – | – | –
7 | Cc1cc(=O)oc2cc(OCc3cn(Cc4cc(=O)oc5ccc(Cl)cc45)nn3)ccc12 | – | – | – | – | 6.25 µg/mL (≈ 13.9 µM) | –
8 | Cc1ccc2c(COc3ccc(I)cc3)cc(=O)oc2c1C | 12.5 µg/mL (≈ 30.8 µM) | 12.5 µg/mL (≈ 30.8 µM) | 12.5 µg/mL (≈ 30.8 µM) | 12.5 µg/mL (≈ 30.8 µM) | – | –
9 | NC(=O)c1cnccn1 [PYRAZINAMIDE] | 3.12 µg/mL (≈ 25.4 µM) | 3.12 µg/mL (≈ 25.4 µM) | – | – | – | –
10 | O=c1cc(COc2ccc(I)cc2)c2c(ccc3ccccc32)o1 | 25 µg/mL (≈ 58.4 µM) | 25 µg/mL (≈ 58.4 µM) | 6.25 µg/mL (≈ 14.6 µM) | 25 µg/mL (≈ 58.4 µM) | – | –
11 | O=C(N/N=C/c1cccc(O)c1)c1cc2ccccc2oc1=O | – | – | – | – | 50 µg/mL (≈ 162 µM) | –
12 | O=c1cc(COc2ccccc2I)c2ccc3ccccc3c2o1 | 50 µg/mL (≈ 117 µM) | 50 µg/mL (≈ 117 µM) | 25 µg/mL (≈ 58.4 µM) | 25 µg/mL (≈ 58.4 µM) | – | –
13 | Cc1cc(=O)oc2cc(OCc3cn(Cc4cc(=O)oc5ccc6ccccc6c45)nn3)ccc12 | – | – | – | – | 6.25 µg/mL (≈ 13.4 µM) | –
14 | COc1ccc2oc(=O)cc(COc3cccc(I)c3)c2c1 | 50 µg/mL (≈ 122 µM) | 25 µg/mL (≈ 61.2 µM) | 12.5 µg/mL (≈ 30.6 µM) | 50 µg/mL (≈ 122 µM) | – | –
15 | Cc1ccc2c(COc3ccc(I)cc3)cc(=O)oc2c1 | 12.5 µg/mL (≈ 31.9 µM) | 25 µg/mL (≈ 63.7 µM) | 12.5 µg/mL (≈ 31.9 µM) | 12.5 µg/mL (≈ 31.9 µM) | – | –
16 | O=c1cc(COc2cccc(I)c2)c2ccc3ccccc3c2o1 | 25 µg/mL (≈ 58.4 µM) | 25 µg/mL (≈ 58.4 µM) | 12.5 µg/mL (≈ 29.2 µM) | 50 µg/mL (≈ 117 µM) | – | –
17 | Cc1ccc2oc(=O)cc(COc3ccc(I)cc3)c2c1 | 12.5 µg/mL (≈ 31.9 µM) | 12.5 µg/mL (≈ 31.9 µM) | 12.5 µg/mL (≈ 31.9 µM) | 12.5 µg/mL (≈ 31.9 µM) | – | –
18 | O=c1cc(COc2ccccc2I)c2cc(Cl)ccc2o1 | 25 µg/mL (≈ 60.6 µM) | 6.25 µg/mL (≈ 15.1 µM) | 12.5 µg/mL (≈ 30.3 µM) | 12.5 µg/mL (≈ 30.3 µM) | – | –
19 | COc1ccc2oc(=O)cc(COc3ccccc3I)c2c1 | 50 µg/mL (≈ 122 µM) | 12.5 µg/mL (≈ 30.6 µM) | 25 µg/mL (≈ 61.2 µM) | 25 µg/mL (≈ 61.2 µM) | – | –

Row | SMILES | MIC [1] | MIC [2] | MIC [3] | MIC [4] | MIC [5] | MIC [6]
20 | Cc1ccc2c(COc3ccccc3I)cc(=O)oc2c1C | 50 µg/mL (≈ 123 µM) | 25 µg/mL (≈ 61.5 µM) | 50 µg/mL (≈ 123 µM) | 25 µg/mL (≈ 61.5 µM) | – | –
21 | O=C(Cc1cc(=O)oc2cc(O)ccc12)N/N=C/c1cccc([N+](=O)[O-])c1 | – | – | – | – | – | 6.25 µg/mL (≈ 17 µM)
22 | COc1ccc2c(COc3cccc(I)c3)cc(=O)oc2c1 | 50 µg/mL (≈ 122 µM) | 25 µg/mL (≈ 61.2 µM) | 12.5 µg/mL (≈ 30.6 µM) | 50 µg/mL (≈ 122 µM) | – | –
23 | O=c1cc(COc2ccccc2I)c2ccc(Cl)cc2o1 | 25 µg/mL (≈ 60.6 µM) | 6.25 µg/mL (≈ 15.1 µM) | 12.5 µg/mL (≈ 30.3 µM) | 12.5 µg/mL (≈ 30.3 µM) | – | –
24 | O=c1cc(COc2ccc(I)cc2)c2cc(Cl)ccc2o1 | 3.12 µg/mL (≈ 7.57 µM) | 1.56 µg/mL (≈ 3.78 µM) | 3.12 µg/mL (≈ 7.57 µM) | 1.56 µg/mL (≈ 3.78 µM) | – | –
25 | O=c1cc(COc2ccccc2I)c2cc(Br)ccc2o1 | 50 µg/mL (≈ 109 µM) | 6.25 µg/mL (≈ 13.7 µM) | 12.5 µg/mL (≈ 27.3 µM) | 12.5 µg/mL (≈ 27.3 µM) | – | –
26 | O=c1cc(COc2cccc(I)c2)c2cc(Br)ccc2o1 | 6.25 µg/mL (≈ 13.7 µM) | 12.5 µg/mL (≈ 27.3 µM) | 6.25 µg/mL (≈ 13.7 µM) | 6.25 µg/mL (≈ 13.7 µM) | – | –
27 | O=c1cc(COc2cccc(I)c2)c2c(ccc3ccccc32)o1 | 25 µg/mL (≈ 58.4 µM) | 25 µg/mL (≈ 58.4 µM) | 12.5 µg/mL (≈ 29.2 µM) | 50 µg/mL (≈ 117 µM) | – | –
28 | O=c1cc(COc2cccc(I)c2)c2cc(Cl)ccc2o1 | 6.25 µg/mL (≈ 15.1 µM) | 12.5 µg/mL (≈ 30.3 µM) | 6.25 µg/mL (≈ 15.1 µM) | 6.25 µg/mL (≈ 15.1 µM) | – | –
29 | Cc1ccc2c(COc3cccc(I)c3)cc(=O)oc2c1 | 12.5 µg/mL (≈ 31.9 µM) | 25 µg/mL (≈ 63.7 µM) | 25 µg/mL (≈ 63.7 µM) | 25 µg/mL (≈ 63.7 µM) | – | –
30 | Cc1cc(=O)oc2cc(OCc3cn(Cc4cc(=O)oc5cc(Cl)ccc45)nn3)ccc12 | – | – | – | – | 6.25 µg/mL (≈ 13.9 µM) | –
31 | O=c1cc(COc2ccccc2I)c2c(ccc3ccccc32)o1 | 50 µg/mL (≈ 117 µM) | 50 µg/mL (≈ 117 µM) | 25 µg/mL (≈ 58.4 µM) | 25 µg/mL (≈ 58.4 µM) | – | –
32 | Cc1ccc2oc(=O)cc(COc3cccc(I)c3)c2c1 | 12.5 µg/mL (≈ 31.9 µM) | 25 µg/mL (≈ 63.7 µM) | 25 µg/mL (≈ 63.7 µM) | 25 µg/mL (≈ 63.7 µM) | – | –
33 | COc1ccc2c(COc3ccc(I)cc3)cc(=O)oc2c1 | 12.5 µg/mL (≈ 30.6 µM) | 25 µg/mL (≈ 61.2 µM) | 6.25 µg/mL (≈ 15.3 µM) | 25 µg/mL (≈ 61.2 µM) | – | –
34 | COc1ccc2oc(=O)cc(COc3ccc(I)cc3)c2c1 | 12.5 µg/mL (≈ 30.6 µM) | 25 µg/mL (≈ 61.2 µM) | 6.25 µg/mL (≈ 15.3 µM) | 25 µg/mL (≈ 61.2 µM) | – | –
35 | O=c1cc(COc2ccc(I)cc2)c2ccc(Cl)cc2o1 | 3.12 µg/mL (≈ 7.57 µM) | 1.56 µg/mL (≈ 3.78 µM) | 3.12 µg/mL (≈ 7.57 µM) | 1.56 µg/mL (≈ 3.78 µM) | – | –
36 | COc1ccc2c(COc3ccccc3I)cc(=O)oc2c1 | 50 µg/mL (≈ 122 µM) | 12.5 µg/mL (≈ 30.6 µM) | 25 µg/mL (≈ 61.2 µM) | 25 µg/mL (≈ 61.2 µM) | – | –
37 | Cc1ccc2c(COc3ccccc3I)cc(=O)oc2c1 | > 100 µg/mL | 12.5 µg/mL (≈ 31.9 µM) | 50 µg/mL (≈ 127 µM) | 12.5 µg/mL (≈ 31.9 µM) | – | –
